{"source": "paper PMC3085913", "about": "(NeuroImage, 2011)", "key": {"[1]": {"test_system": "blood brain barrier", "settings": "rodents, after intra-arterial carotid injection; ref McCarty et al., 2009; cited from earlier work"}, "[2]": {"test_system": "humans", "settings": "patients, ref Castillo et al., 2009, Tang and Lobel; cited from earlier work"}, "[3]": {"test_system": "Aβ plaques in APP and APP/PS1 transgenic AD mice", "settings": "MRI after injection; ref Wadghiri et al., 2003; cited from earlier work"}, "[4]": {"test_system": "N2a mouse neuroblastoma cells", "assay": "MTS cell proliferation", "type": "cell-based", "settings": "72 hrs"}, "[5]": {"test_system": "amyloid plaques in APP/PS1 Tg and wild-type mouse brain", "type": "in vivo", "settings": "two 14-month-old APP/PS1 mice, before and 6 hs after contrast injection; data not shown", "method_in_brief": "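Mice received the test conjugate at 0.2 mmol Fe/kg in 200 μl 15% mannitol/PBS by right femoral vein infusion at 60 μl/min, under isoflurane (2.5% induction, 1–1.5% maintenance). Scanned 6 h post-injection; two 14-month-old APP/PS1 mice were also scanned pre-injection. 3D four-echo acquisition; third echo (TE=12.3 ms) gave the T2*-weighted images. Checked against matched immunostained sections.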"}, "[6]": {"test_system": "amyloid plaques in APP/PS1 Tg mouse brain", "type": "in vivo", "settings": "femoral i.v. with mannitol; third echo, TE = 17.5", "method_in_brief": "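Aged 13–17-month APP/PS1 mice and age-matched C57Bl/6J controls received the test conjugate at 0.2 mmol Fe/kg in 200 μl 15% mannitol/PBS, infused via right femoral vein at 60 μl/min under isoflurane. Later: pentobarbital 150 mg/kg i.p., transaortic perfusion with PBS then 4% paraformaldehyde. Extracted brains scanned overnight, up to four together; third echo of four-echo set. 6E10/4G8 histology for matching. 13 Tg vs 12 wild-type.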"}, "[7]": {"test_system": "APP/PS1 Tg and wild-type mouse brain (amyloid plaques)", "assay": "ROI-based absolute T2* measurement, in vivo μMRI", "settings": "contrast injected APP/PS1 Tg versus contrast injected wild-type mice"}, "[8]": {"test_system": "APP/PS1 Tg versus wild-type mouse brain (amyloid plaques)", "assay": "Voxel-based morphometry", "type": "in vivo", "settings": "for VBM cluster T-score: WT n=12 vs AD Tg n=13; for VBM cluster Extent: WT n=12 vs AD Tg n=13 after contrast injection"}, "[9]": {"test_system": "APP/PS1 Tg and wild-type mice", "assay": "Toxicity observed in experimental animals", "type": "in vivo, mouse", "settings": "0.2 mmol Fe/kg femoral i.v. with 15% mannitol"}}, "note": "“Also recorded” adds a separate entry of the source.", "data": [{"compound": "OC[C@@H](O)[C@@H](O)[C@H](O)[C@H](O)CO", "note": "[mannitol]", "values": [{"measurement": "time of maximum BBB disruption, intra-arterial carotid", "setting": "[1]", "result": 5, "unit": "min"}, {"measurement": "tolerability of intravenous mannitol (in words)", "setting": "[2]", "result": "much better tolerated and is used safely in patients"}]}, {"compound": "MION-Aβ1-40: Aβ1-40 magnetically labeled with monocrystalline iron oxide nanoparticles (MION)", "values": [{"measurement": "plaque visualization as hypointense spots (in words)", "setting": "[3]", "result": "hypointense spots characterized by loss of signal intensity"}]}, {"compound": "Aβ1-42: Aβ 1-42 peptide synthesized in the W.M. Keck Facility at Yale University [reference compound]", "values": [{"measurement": "reduction in cell viability", "setting": "[4]; 10 μM, MTS, 490 nm, percent of non-treated control", "result": 50, "unit": "%"}]}, {"compound": "USPIO-Aβ1-42: ultrasmall superparamagnetic iron oxide (USPIO) nanoparticles linked to Aβ1-42 peptide using standard EDC/NHS coupling methods", "values": [{"measurement": "cell viability, USPIO versus USPIO-Aβ1-42 (significance in words)", "setting": "[4]; bound Aβ1-42 10 μM, Newman-Keuls post-hoc", "result": "did not differ significantly"}, {"measurement": "cell viability versus control untreated cells (significance in words)", "setting": "[4]; bound Aβ1-42 10 μM, USPIO matched, Newman-Keuls post-hoc", "result": "did not differ significantly"}, {"measurement": "amyloid plaque detection pre- versus postinjection", "setting": "[5]", "result": "Amyloid plaques were only detected in the postinjection images"}, {"measurement": "plaque detection on ex vivo μMRI, APP/PS1 mice", "setting": "[6]", "result": "Amyloid plaques were also detected; also recorded: Many plaques can be detected in APP/PS1 mice"}, {"measurement": "p, T2* difference in left and right cortex (Figure 5C)", "setting": "[7]", "result": "< 0.01"}, {"measurement": "VBM difference in cerebellum (in words)", "setting": "[8]; APP/PS1 (n=13) versus wild-type (n=12), USPIO-Aβ1-42 injected", "result": "No differences were seen in the cerebellum"}, {"measurement": "VBM cluster T-score", "setting": "[8]; cluster AuD, Cortex (R)", "result": 3.02}, {"measurement": "VBM cluster Extent", "setting": "[8]; cluster AuD, Cortex (R)", "result": 1388, "unit": "voxels"}, {"measurement": "VBM cluster T-score", "setting": "[8]; cluster FrA, Cortex (L)", "result": 5.03}, {"measurement": "VBM cluster Extent", "setting": "[8]; cluster FrA, Cortex (L)", "result": 1123, "unit": "voxels"}, {"measurement": "VBM cluster T-score", "setting": "[8]; cluster HDB, Cortex (R)", "result": 4.02}, {"measurement": "VBM cluster Extent", "setting": "[8]; cluster HDB, Cortex (R)", "result": 685, "unit": "voxels"}, {"measurement": "VBM cluster T-score", "setting": "[8]; cluster LEnt, Cortex (L)", "result": 3.78}, {"measurement": "VBM cluster Extent", "setting": "[8]; cluster LEnt, Cortex (L)", "result": 656, "unit": "voxels"}, {"measurement": "VBM cluster T-score", "setting": "[8]; cluster M1, Cortex (L)", "result": 3.48}, {"measurement": "VBM cluster T-score", "setting": "[8]; cluster M2, Cortex (R)", "result": 3.71}, {"measurement": "VBM cluster T-score", "setting": "[8]; cluster PoDG, Hippocampus (R)", "result": 4.42}, {"measurement": "VBM cluster Extent", "setting": "[8]; cluster PoDG, Hippocampus (R)", "result": 20830, "unit": "voxels"}, {"measurement": "VBM cluster T-score", "setting": "[8]; cluster RSG, Cortex (L)", "result": 5.00}, {"measurement": "VBM cluster Extent", "setting": "[8]; cluster RSG, Cortex (L)", "result": 1624, "unit": "voxels"}, {"measurement": "VBM cluster T-score", "setting": "[8]; cluster S1BF, Cortex (L)", "result": 4.92}, {"measurement": "VBM cluster Extent", "setting": "[8]; cluster S1BF, Cortex (L)", "result": 36911, "unit": "voxels"}, {"measurement": "VBM cluster T-score", "setting": "[8]; cluster S1FL, Cortex (L)", "result": 3.30}, {"measurement": "VBM cluster Extent", "setting": "[8]; cluster S1FL, Cortex (L)", "result": 653, "unit": "voxels"}, {"measurement": "VBM cluster T-score", "setting": "[8]; cluster S1FL, Cortex (R)", "result": 4.27}, {"measurement": "VBM cluster Extent", "setting": "[8]; cluster S1FL, Cortex (R)", "result": 4637, "unit": "voxels"}, {"measurement": "VBM cluster T-score", "setting": "[8]; cluster SuG, Colliculus (R)", "result": 4.72}, {"measurement": "VBM cluster Extent", "setting": "[8]; cluster SuG, Colliculus (R)", "result": 2194, "unit": "voxels"}, {"measurement": "toxicity in experimental animals (in words)", "setting": "[9]", "result": "no evidence of toxicity in our experimental animals"}]}]}
